From PubChem BioAssay
Compounds with a hit are over-represented: about 2.6% of the library has one in this group of screens.
T cell modulator: T cell immune modulation candidate. response (vesicle binding), % at 7 µM. 2C CD8+ T cell-vesicle binding, flow cytometry; hits give low values. AID 2052. 330,000 tested, 0.068% active;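 active means response, share of CD8 T cells binding vesicles, and their 90th percentile fluorescence all below set limits, cut at about 80% in these data, passing the limit was not always enough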;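 further: values below 100% mean blocked vesicle binding to the CD8+ T cells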
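Incubation: binding step 1.5 h, 37 °C, antibody labelling 20 min, ice; system: murine 2C transgenic CD8+ T lymphocytes; technique: cytometric PE anti-B7-1 and Alexa647 anti-CD8 signals after 1% paraformaldehyde fixation; also added: QL9-charged Drosophila Ld/ICAM-1/B7-1 vesicles; control set: naked versus QL9-loaded vesicles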
GRK2 inh: human GRK2 inhibition via aptamer displacement; 330,000 tested, 0.59% active; bead flow cytometry, FAM-aptamer displacement from GRK2; inhibition of aptamer binding, % at 10 µM; AID 488847; P25098;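 active means inhibition of aptamer binding above 40%, roughly 3 SD of noise, on plates passing a quality check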;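 further: median bead fluorescence of bound FAM aptamer so fluorescent compounds give negative values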
Myeloid diff 2: promotes myeloid progenitor differentiation; ER-HoxA9 myeloid progenitors, lysozyme-GFP differentiation, flow cytometry; calls only at 10 µM; 360,000 tested, 1% active; AID 624256;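 active means normalized GFP-positive differentiation at or above the plate's own cutoff, the solvent-only control mean plus 3 SD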;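 further: cells exposed to compound for four days before flow analysis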
SKN-1 inh: inhibitors of C. elegans SKN-1; C. elegans VP596 Pgst-4::GFP/RFP ratio, acrylamide-induced, 24 h; inhibition, % at 21.8 µM; 360,000 tested, 0.49% active;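 active means interference check ratio from 0.5 to 1.5 plus GFP to RFP signal ratio inhibition reaching or exceeding a fixed threshold, cut at about 30% in these data, passing the limit was not always enough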
Rin1 Abl inh: blocks binding of human Rin1 to Abl; AID 588664; TR-FRET Rin1/Abl binding, biochemical; 360,000 tested, 0.4% active; inhibition, % at 7.35 µM; in the data active means inhibition above about 5%, passing the limit was not always enough
Rce1 inh: yeast Ras-converting enzyme inhibition; Q03530; yeast membranes, quenched prenylated peptide cleavage fluorescence; calls only; 290,000 tested, 0.27% active; AID 2563;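 active means fall in fluorescence gain of 50% or more versus controls, with final raw signal at or below 3038400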
Target sequence (Q03530 whole entry, looked up): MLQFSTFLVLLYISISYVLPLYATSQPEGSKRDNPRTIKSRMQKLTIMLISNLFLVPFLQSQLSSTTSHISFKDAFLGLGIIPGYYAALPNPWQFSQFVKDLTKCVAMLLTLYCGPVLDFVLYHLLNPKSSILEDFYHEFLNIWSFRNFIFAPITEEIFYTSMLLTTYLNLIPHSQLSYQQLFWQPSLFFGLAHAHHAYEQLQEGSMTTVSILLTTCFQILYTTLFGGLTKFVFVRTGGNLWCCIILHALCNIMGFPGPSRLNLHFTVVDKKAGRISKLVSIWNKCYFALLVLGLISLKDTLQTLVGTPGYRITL
Rin1-Abl confirm: confirmation of inhibitors of human Rin1-Abl interaction. shares compounds with Rin1 Abl inh. TR-FRET Rin1-Abl binding, purified proteins. inhibition, % at 7.35 µM. 1,300 tested, 49% active. AID 602124
GFP quench: counter-screen for Rin1-Abl inhibitors: GFP fluorescence quenchers; shares compounds with Rin1 Abl inh; inhibitors/quenchers counterscreen; 1,300 tested, 8.5% active; inhibition, % at 6.75 µM;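 further: ABL1-eGFP fusion protein alone without its partner RIN1-SBP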
GFP quench dose: quenches GFP in dose response, Rin1-Abl counter-screen; shares compounds with Rin1 Abl inh; GFP fluorescence interference/quenching counterscreen; IC50, µM; 230 tested, under 10 active; AID 602182; call rule not given here;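 further: ABL1-eGFP fusion protein alone without its RIN1 binding partner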
Each line names hits and unclear results; the compound was inactive in the other large screens (follow-up assays come after a bar, where shown). Unless noted, no stated cut-off is given here; in the data, active means inhibition above about 6.5%; inactive means the rest.

Cc1ccc(Cl)cc1N1CCN(C(CC(C)C)c2nnnn2CC2CCCO2)CC1 (centres undefined)	Rin1 Abl inh 7.4 | Rin1-Abl confirm inactive | GFP quench inactive
CN1CCN(c2ccc(Cl)cc2NC(=O)/C=C/c2ccc(F)cc2)CC1	none
O=C(Nc1ccn([C@H]2CC[C@@H](CO)O2)c(=O)n1)c1ccccc1	Rin1 Abl inh 24 | Rin1-Abl confirm 22 | GFP quench inactive | GFP quench dose inactive
O=C(O)c1cccc(NC2=C(N3CCOCC3)C(=O)c3ccccc3C2=O)c1	Rin1 Abl inh 7.2 | Rin1-Abl confirm inactive | GFP quench inactive
CC(=O)Nc1sc(C)c(C)c1C(=O)OCC(=O)N(CCC#N)c1cc(C)cc(C)c1	none (no result: T cell modulator, GRK2 inh, Rce1 inh)
CC(=O)c1ccc(OC(C)C)c(CN2CCCCC2)c1	Rin1 Abl inh 8.6 | Rin1-Abl confirm inactive | GFP quench inactive
O=c1oc(-c2ccc([N+](=O)[O-])cc2)nc2ccc(O)cc12	Rin1 Abl inh 16.9 | Rin1-Abl confirm inactive | GFP quench inactive
CC(=O)N1CCN(c2ccc(NC(=O)c3cc4ccccc4o3)cc2)CC1	none
CN(C)S(=O)(=O)c1ccc(C(=O)OC2CCOC2=O)cc1 (centres undefined)	Rin1 Abl inh 6.9 | Rin1-Abl confirm inactive | GFP quench inactive
COc1ccc(NC(=O)C2CCCCC2)cc1S(=O)(=O)N1CCOCC1	none (no result: Rce1 inh)
CC1C(=O)Nc2ccc(S(=O)(=O)NCCc3ccc(Cl)cc3)cc2NC1=O (centres undefined)	none
Cc1ccc(OCCOC(=O)CCc2nc3ccccc3c(=O)[nH]2)cc1	none
COc1c(C(=O)Nc2ccc(Br)cn2)ccc2ccccc12	none
CC(=O)c1cccc(NC(=O)CNC(=O)c2cc3ccccc3o2)c1	Rin1 Abl inh 17.2 | Rin1-Abl confirm inactive | GFP quench inactive
Nc1cc2nsnc2cc1Br	Myeloid diff 2 inconclusive, Rin1 Abl inh 10 | Rin1-Abl confirm 26 | GFP quench 9.5
CS(=O)(=O)N(CC(=O)N1CCCC1)c1ccccc1Br	none (no result: GRK2 inh)
CCCc1cc(=O)[nH]c(SCC(=O)NC2CC2)n1	none (no result: Rce1 inh)
CCOCc1nnc(NC(=O)c2c(OC)cccc2OC)s1	Rin1 Abl inh 22 | Rin1-Abl confirm 24 | GFP quench inactive | GFP quench dose inactive
Nc1nc(N)c2ncn(C3C=CC(CO)C3)c2n1 (centres undefined)	none (no result: T cell modulator, GRK2 inh, Rce1 inh)
CCN(C(=O)COC(=O)c1cc(Cl)ccc1OC)c1c(N)n(Cc2ccccc2)c(=O)[nH]c1=O	Rin1 Abl inh 8.7 (no result: Rce1 inh) | Rin1-Abl confirm inactive | GFP quench inactive
N/C(=N\OC(=O)c1cc(Cl)ccc1Cl)c1ccncc1	none
COc1ccc(CC(=O)NNC(=S)NC(=O)c2cccnc2)cc1	Rin1 Abl inh 6.8 | Rin1-Abl confirm inactive | GFP quench inactive
CC(=O)Nc1ccc(CNc2nc(NCC3CC3)nc3ccsc23)cc1	Rin1 Abl inh 7.2 (no result: T cell modulator, GRK2 inh, Rce1 inh) | Rin1-Abl confirm inactive | GFP quench inactive
O=C(Nc1nnc(Cc2ccc(Cl)cc2)s1)c1ccco1	Rin1 Abl inh 7.4 | Rin1-Abl confirm inactive | GFP quench inactive
O=C(CSc1nc2ccccc2[nH]1)NC1CCCc2ccccc21 (centres undefined)	none
Cc1ccc2cc3c(NC(=O)c4cccnc4)nn(C)c3nc2c1	SKN-1 inh 40.2, Rin1 Abl inh 6.0 | Rin1-Abl confirm 21.2 | GFP quench inactive
CC(=O)N1CCN(CC(=O)Nc2cc(F)ccc2C)CC1	none
CCOC(=O)/C(C#N)=C\c1ccc(OC)c(OC)c1	none
O=C(CC1SCCNC1=O)Nc1cc(Cl)cc(Cl)c1 (centres undefined)	Rin1 Abl inh 11, Rce1 inh inconclusive | Rin1-Abl confirm 17 | GFP quench inactive | GFP quench dose inactive
O=C(Nc1ccccc1Cl)c1ccc2ccccc2c1	Rin1 Abl inh 7.6 | Rin1-Abl confirm inactive | GFP quench inactive
O=C(N[C@@H](Cc1ccccc1)C(=O)Nc1ccc(F)cc1)C1CCNCC1	none
NC(=O)C1CCN(C(=O)COc2ccc3ccccc3c2Br)CC1	none
O=C(C[C@@H]1C[C@@H]2c3cc(NC(=O)C4CCC4)ccc3O[C@@H]2[C@@H](CO)O1)NCc1ccc(Cl)cc1	none (no result: T cell modulator, GRK2 inh, Rce1 inh)
Cc1ccc(C(=O)C[n+]2ccc3ccccc3c2)cc1	none
COc1ccccc1CNC(=O)CSc1nnc2ccc(-c3cccnc3)nn12	Rin1 Abl inh 12.9 | Rin1-Abl confirm 16.8 | GFP quench inactive | GFP quench dose inactive
CCCC(=O)Nc1ccc(N2CCN(C(=O)c3cc4ccccc4o3)CC2)cc1	Rin1 Abl inh 11.1 | Rin1-Abl confirm 8.1 | GFP quench inactive
CCOC(=O)CCCCC(=O)c1[nH]c(=O)[nH]c1CSc1nnc2c3ccccc3n(C(C)C)c2n1	Rin1 Abl inh 52.8 | Rin1-Abl confirm 67.6 | GFP quench inactive | GFP quench dose inactive
COc1ccc(C(=O)NCCNc2nc3ccc(C)cc3cc2C#N)cc1	none
CCOc1cc(N2CCOCC2)c(OCC)cc1NC(C)C(=O)N1CCN(CC)CC1 (centres undefined)	Rin1 Abl inh 38 (no result: T cell modulator, GRK2 inh) | Rin1-Abl confirm inactive | GFP quench inactive
CCc1ccc(NC(=O)CCn2nc(C)c(S(=O)(=O)N3CCCCC3)c2C)cc1	none
N=c1ccn(O)cc1CCc1ccccc1	Rin1 Abl inh 17.1 (no result: T cell modulator, GRK2 inh, Rce1 inh) | Rin1-Abl confirm 21.6 | GFP quench inactive | GFP quench dose inactive
O=C1C(Cc2ccccc2O)NC(=S)N1c1ccccc1 (centres undefined)	none
CCCC(=O)NCc1ccc2c(c1)cc(C)n2C	none
COc1ccc(NC(=O)CN(C)C(=O)c2ccc3c(c2)CC(c2ccccc2)OC3=O)cc1 (centres undefined)	Rin1 Abl inh 8.1 (no result: T cell modulator, GRK2 inh, Rce1 inh) | Rin1-Abl confirm inactive | GFP quench inactive
CC(C)(C)C(=O)Nc1cc(NC(=O)C(C)(C)C)cc(C(=O)Nc2c[nH]c(=O)[nH]c2=O)c1	none
COc1ccc2cc(C#N)c(SCC(=O)N3CC(=O)Nc4ccccc43)nc2c1	none
CC(=O)Nc1ccc(NC(=O)CSc2nnc(-c3ccccc3)n2Cc2ccc3c(c2)OCO3)cc1	Rin1 Abl inh 7.8 | Rin1-Abl confirm inactive | GFP quench inactive
